Bioassay records (PubChem)
Rows were chosen to be rich in hits. Some 1.8% of all compounds tested hit in one or more screens of this group.
NR1D1 modulator – modulators of Rev-erb alpha DNA binding, primary screen, biochemical, FITC-DNA, fluorescence polarization, uHTS. 370,000 compounds, 0.79% hits. AID 1259318, 2017. activity, % at 10 µM. Rev-erbα–FITC-DNA binding, 90 min. Nuclear receptor subfamily 1 group D member 1 (Homo sapiens), P20393;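 active = activity above about 14%, limit read from the data; passing the limit was not always enough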
Target sequence (P20393 whole entry, looked up): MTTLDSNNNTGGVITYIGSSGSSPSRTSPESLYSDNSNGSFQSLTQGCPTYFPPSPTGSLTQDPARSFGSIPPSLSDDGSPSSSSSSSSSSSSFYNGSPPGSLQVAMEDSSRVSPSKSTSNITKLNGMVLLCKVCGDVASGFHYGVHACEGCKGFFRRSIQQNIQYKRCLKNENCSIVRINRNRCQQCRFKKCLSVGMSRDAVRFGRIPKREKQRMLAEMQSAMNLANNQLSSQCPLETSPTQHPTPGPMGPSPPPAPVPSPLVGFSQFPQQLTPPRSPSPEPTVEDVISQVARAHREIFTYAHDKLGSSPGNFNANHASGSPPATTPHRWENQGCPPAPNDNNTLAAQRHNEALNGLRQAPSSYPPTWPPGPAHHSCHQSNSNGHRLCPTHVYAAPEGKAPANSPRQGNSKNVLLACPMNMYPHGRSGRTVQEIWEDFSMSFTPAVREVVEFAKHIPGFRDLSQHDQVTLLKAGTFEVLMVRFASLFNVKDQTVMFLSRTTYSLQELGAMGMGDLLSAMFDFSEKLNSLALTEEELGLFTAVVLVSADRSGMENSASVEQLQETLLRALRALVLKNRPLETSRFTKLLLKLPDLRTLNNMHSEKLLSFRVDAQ
NR2E3 ag-1 – inhibitors of NR2E3-RetCOR corepressor binding, primary screen, NR2E3 agonist project, biochemical, TR-FRET, GST-NR2E3, biotin-RetCOR. Photoreceptor-specific nuclear receptor (Homo sapiens), Q9Y5X4. 1536-well. inhibition of corepressor binding, % at 4.78 µM. 320,000 compounds, 0.12% hits;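 active = percent inhibition above the cutoff of mean plus 3 SD of all tested compounds, set per screening campaign, cut at about 20% in these data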
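System: GST-tagged NR2E3 plus biotinylated RetCOR corepressor; Amount: 1.35 nM GST-tagged NR2E3 final; Dosing: single nominal compound dose of 4.8 µM; Schedule: 5 h incubation at 4 °C; Technique: TR-FRET with europium anti-GST and streptavidin-D2, 340 nm excitation; Controls: biotin wells as high control, 0.6% DMSO wells as low control.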
PG9 binder – binders of HIV-1 gp120 antibody PG9, primary screen, biochemical, TR-FRET | TR-FRET gp120-PG9 antibody binding | inhibition, % at 6.7 µM | 360,000 compounds, 0.43% hits; in the data active = inhibition above about 8.5%
NR2E3 ag-2 – NR2E3 agonists in two-hybrid cells, primary screen, cell-based, luminescence, CHO-S, Gal4-NCOR/VP16-NR2E3 | Photoreceptor-specific nuclear receptor (Homo sapiens), Q9Y5X4 | luciferase | inhibition of corepressor binding, % at 3.98 µM | 360,000 compounds, 0.35% hits | AID 602229, 2012;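 active = inhibition above the mean of all tested compounds plus 3 SD, cut at about 70% in these data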;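 also: higher means lower luciferase signal from less NR2E3 corepressor binding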
GalR3 antagonist – GalR3 antagonists in HEK293 cells, primary screen, cell-based, fluorescence readout | Galanin receptor type 3 (Homo sapiens), O60755 | HEK293 GalR3-CNG cAMP membrane potential fluorescence; galR3 body fused to GalR1 C-terminus | inhibition, % at 3 µM | 360,000 compounds, 0.44% hits;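 active = inhibition above the screen-wide average plus 3 SD, cut at about 13% in these data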;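 also: forskolin and galanin both at EC90 stimulate the cells; cAMP rise reported by CNG channel membrane potential dye signal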
NR2E3 ag confirm – NR2E3 agonist confirmation in cells, cell-based, luminescence, CHO-S two-hybrid; shares compounds with NR2E3 ag-2; CHO-S mammalian two-hybrid NR2E3-NCOR, luciferase luminescence; inhibition, % at 3.98 µM; 2,300 compounds, 51% hits;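 active = average inhibition above a cutoff equal to the mean inhibition of all tested compounds plus one SD, cut at about 70% in these data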
GAL4-VP16 luc – GAL4-VP16 reporter modulators, confirmation, counter-screen for NR2E3 agonist project, cell-based, luminescence, CHO-S, high throughput. shares compounds with NR2E3 ag-2. CHO-S GAL4-VP16 luciferase reporter. 2,300 compounds, 29% hits. inhibition, % at 3.98 µM;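 active = mean inhibition above a cutoff equal to the average over all tested compounds plus one standard deviation, cut at about 70% in these data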;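 also: luciferase from a UAS reporter driven by GAL4-VP16 transactivation; higher means less reporter light so more repression of VP16 activity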
Numbers stand for hits; i = inactive; nt = not tested or not shown.

SMILES | NR1D1 modulator | NR2E3 ag-1 | PG9 binder | NR2E3 ag-2 | GalR3 antagonist | NR2E3 ag confirm | GAL4-VP16 luc
Cc1ccc(-n2c(SCc3c(Cl)cccc3Cl)nnc2-c2ccco2)cc1 | i | nt | nt | nt | nt | nt | nt
CC1OC(CC(=O)O)CC2=C1C(=O)c1c(O)cccc1C2=O (centres undefined) | i | nt | 13 | 101 | i | 101 | 99
CCCCOC(=O)CCN1C(=O)/C(=C/c2ccccc2)SC1=S | i | nt | nt | nt | nt | nt | nt
COc1ccc(/C=C2\SC(=N)N(c3nccs3)C2=O)cc1OC | i | i | i | 74.1 | i | i | i
CCc1c(Cc2cccc(F)c2)ncn1CCc1ccccc1OC | i | nt | i | nt | i | nt | nt
Cc1noc(C)c1S(=O)(=O)Nc1ccc(C(=O)N2CCN(c3ccc(Cl)cc3)CC2)cc1 | i | i | i | i | i | 85.8 | i
NC(=O)c1c(NC(=O)c2ccccc2)sc2c1CCC2 | i | i | i | i | i | nt | nt
O=C(NCc1ccco1)C1CCCN(S(=O)(=O)c2ccccc2F)C1 (centres undefined) | i | nt | nt | nt | nt | nt | nt
CCC(c1nnnn1-c1c(C)cccc1C)N1CCN(c2ccc(C(F)(F)F)cc2[N+](=O)[O-])CC1 (centres undefined) | nt | nt | nt | i | nt | i | i
c1ccc(-c2nc(NCC3CCCO3)c3ccccc3n2)nc1 (centres undefined) | i | i | i | 89 | i | i | i
CCN(CC(=O)NCc1cccs1)C(=O)c1ccc(-c2cccc(C(F)(F)F)c2)o1 | i | i | i | i | i | i | i
Cc1cccc(NS(=O)(=O)c2ccc(-c3cnc(C4CC4)o3)cc2)c1C | i | i | i | 83.3 | i | 77.0 | i
COCc1cccc(-c2cc(C(=O)OC)c3n(c2=O)CCC3)c1 | i | nt | nt | nt | nt | nt | nt
Clc1ccc(-n2ncc3c(N4CCCCCC4)ncnc32)cc1 | i | i | i | 86.5 | i | 83.2 | i
COCCN(Cc1cc2cc3c(cc2nc1Cl)OCO3)C(=O)Nc1ccc(F)cc1 | nt | i | i | i | i | i | i
COc1ccc(NC(=O)C2Cc3c(-c4ccc(Cl)cc4)ccnc3O2)cc1OC (centres undefined) | i | nt | i | 78 | i | 82 | i
CC(C)OC(=O)CSc1nc(N)c(C#N)c(-c2cccs2)c1C#N | i | i | i | i | i | nt | nt
COc1ccc(NC(=O)CSc2nc(N)c3cc4c(nc3n2)CCCC4)cc1 | i | i | i | i | i | nt | nt
Cc1cccc(-c2cccc3c4c([nH]c23)[C@@H]2C[C@H](N(C)C(=O)c3ccco3)[C@H]([C@H](C)O)C(=O)N2CC4)c1 | i | nt | nt | nt | nt | nt | nt
Cc1nn(CCC(=O)NNC(=O)Nc2ccccc2)c(C)c1[N+](=O)[O-] | i | nt | nt | nt | nt | nt | nt
Cc1ccc(NC(=O)c2sc3ncn(CC(=O)N4CCN(c5ccccn5)CC4)c(=O)c3c2C)cc1F | i | i | i | 76.1 | i | i | i
Cc1ccc(S(=O)(=O)n2ccc3c(OCCOCCNCc4ccc(F)cc4)cccc32)cc1 | i | i | i | i | i | i | i
O=C(c1cc(S(=O)(=O)N2CCN(c3ccccc3)CC2)ccc1Cl)N1CCCCCCC1 | i | i | i | i | i | 79 | i
Fc1ccc(/C=N/NC(=S)Nc2cccnc2)cc1F | i | i | i | i | i | nt | nt
CC(C(=O)Nc1ccccc1)c1ccc(-c2ccccc2)c(F)c1 (centres undefined) | nt | i | nt | 74 | nt | i | i
SMILES | NR1D1 modulator | NR2E3 ag-1 | PG9 binder | NR2E3 ag-2 | GalR3 antagonist | NR2E3 ag confirm | GAL4-VP16 luc
On1ccccc1=S | i | i | i | 101.2 | i | i | i
CCOC(=O)c1sc(=NC(=O)c2ccc(F)cc2)n(C)c1C | i | i | i | i | i | nt | nt
CC(C)(C)c1ccc(-c2nnc(SCC(=O)Nc3ccccc3-c3ccccc3)n2Cc2ccco2)cc1 | i | nt | nt | nt | nt | nt | nt
CCOC(=O)C1CCCN(S(=O)(=O)c2cc3c(cc2Br)CCN3C(=O)CC)C1 (centres undefined) | i | nt | nt | nt | nt | nt | nt
COc1cnc(-c2ccccn2)nc1Sc1ccc(F)cc1 | i | i | i | i | i | i | i
CCOc1ccc2[nH]c3c(=O)n(CCc4ccc(OC)cc4)cnc3c2c1 | i | i | i | i | i | nt | nt
Cc1nc([N+](=O)[O-])cn1CC(Cl)Cn1cc([N+](=O)[O-])nc1C | i | nt | i | nt | i | nt | nt
CC(C)c1ccc(NC(=O)CSc2nnc(-c3ccco3)n2C)cc1 | i | nt | nt | nt | nt | nt | nt
Cc1cccc(NC(=O)CCS(=O)(=O)c2ccccc2)c1C | i | nt | nt | nt | nt | nt | nt
CCOC(=O)Cc1c(C)nc2c(-c3cccc(Br)c3)c[nH]n2c1=O | i | i | i | i | i | i | i
O=C(CSc1nnc(-c2cccs2)n1Cc1ccco1)Nc1ccc(Oc2ccccc2)cc1 | i | nt | nt | nt | nt | nt | nt
COc1ccc(S(=O)(=O)Nc2ccccc2C(=O)Nc2nc(-c3ccc(F)cc3)cs2)cc1OC | i | i | i | i | i | 97.1 | 83.4
OC[C@@H]1CN(Cc2cccc3ccccc23)C[C@H](n2cnc3c(NCc4ccco4)ncnc32)O1 | i | nt | i | i | i | i | i
COc1ccc(S[C@]2(C(=O)N(C)C)CC(=O)N(C(=O)Nc3ccc(C)c(Cl)c3)[C@@H]2c2ccc(OC)cc2)cc1 | i | nt | nt | nt | nt | nt | nt
COC(=O)C1CN(CC(C)C)CCS(=O)(=O)N1Cc1ccc(C(F)(F)F)cc1 (centres undefined) | i | nt | nt | nt | nt | nt | nt
Cc1ccc(C(=O)C2CCN(CC(=O)N3CCOCC3)CC2)cc1 | i | nt | nt | nt | nt | nt | nt
COc1ccc(Oc2c(Cl)cnn(-c3cc(C)cc(C)c3)c2=O)cc1 | i | nt | nt | nt | nt | nt | nt
CCOC(=O)c1cnc(-n2nc(C)cc2C)nc1NCc1ccccc1 | i | i | i | 94 | i | i | i
CC(=O)N1CCc2c(sc(NC(=O)c3ccc([N+](=O)[O-])o3)c2C(N)=O)C1 | i | nt | i | 79.1 | i | i | i
Cc1cc(NC(=O)CSc2nc3cc(Cl)ccc3c(=O)n2CC(C)C)no1 | nt | i | nt | nt | nt | nt | nt
COc1ccc(Sc2nc(-c3ccccn3)ncc2OC)cc1 | i | i | i | 92 | i | i | i
CC(C)N(C)c1ncnc2c1ncn2[C@H]1CN(Cc2ccc(-c3ccccc3)cc2)C[C@@H](CO)O1 | i | nt | i | i | i | i | i
O=C1C(Nc2ccc(O)cc2)=C/C(=N/S(=O)(=O)c2cccs2)c2ccccc21 | i | nt | i | 103.3 | i | 100.4 | 99.4
Cc1cc(NS(=O)(=O)c2ccc(NC(=O)CSc3nnc(SCc4ccc(Cl)cc4)s3)cc2)nc(C)n1 | i | nt | nt | nt | nt | nt | nt
